A short description of data set [1]: Cytotoxicity against human HepG2 cells assessed as viable cells at 25 uM after 48 hrs by MTT assay. Conditions: read-out: Activity; call rule not given here. It counts as cell-based. In a few lines:
(§1)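 HepG2 in DMEM/10% FBS, 1.2 × 10^4 cells/well, grown 48 h before dosing. Compounds from 10% DMSO stocks diluted in medium, 3.13–100 µM, 48 h at 37 °C, 5% CO2. MTT (5 mg mL-1) for 4 h, DMSO solubilisation, absorbance at 570 nm (reference 655 nm). Viability is treated absorbance relative to untreated control. Triplicate, repeated thrice.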
(In general: Tetrazolium assays rely on reduction of a dye to a coloured formazan, in cell work by metabolically active cells.)

For data set [2], the system named is HepG2. Description: Cytotoxicity against human HepG2 cells up to 50 uM after 48 hrs by MTT assay. Type of data set: cell-based. Conditions: hepg2, 48 h. In a few lines:
as §1

For data set [3], the system named is HepG2. Description: Cytotoxicity against human HepG2 cells after 48 hrs by MTT assay. It counts as cell-based. The following applies: for IC50: Homo sapiens, HepG2, 48 h; for Activity: human, hepg2, 48 h. In a few lines: as §1
For another data set, the system named is Entamoeba histolytica. Kind of data set: Antiamoebic activity against Entamoeba histolytica HM-1:IMSS after 72 hrs by microdilution method. Type of data set: functional, organism-based. In a few lines: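 E. histolytica HM1:IMSS trophozoites in Diamond TYIS-33 medium; 1 mg mL-1 DMSO stocks, two-fold serial dilutions; 1.7 × 10^4 amoebae/well; sealed, gassed with nitrogen 10 min, 35.5 °C for 72 h. Wells methanol-fixed, eosin-stained, dye released in 0.1N NaOH, OD 490 nm. % inhibition vs control plotted against log dose; IC50 by linear regression. Triplicate, repeated thrice.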
On the technique in general: Broth dilution looks for growth in wells or tubes with falling amounts of substance.

Data set [4] is described as follows: Safety index, ratio of IC50 for human HepG2 cells to IC50 for Entamoeba histolytica HM-1:IMSS. Conditions: read-out: Ratio IC50. Type of data set: toxicity, cell-based. In a few lines:
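Safety index calculated as HepG2 MTT IC50 (48 h) divided by E. histolytica HM1:IMSS IC50 (72 h microdilution).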

Data set [5] can be described thus: Cytotoxicity against human HepG2 cells assessed as viable cells at 3.13 uM after 48 hrs by MTT assay. It counts as cell-based. Conditions: read-out: Activity. In a few lines: as §1
Data set [6] concerns HepG2. Description: Cytotoxicity against human HepG2 cells up to 100 uM after 48 hrs by MTT assay. Type of data set: cell-based. The following applies: hepg2, 48 h. The gist of the method: as §1

For orientation: IC50 means the concentration needed to halve the response being measured. A higher IC50 goes with a need for much substance. `O=S(=O)(c1ccccc1)n1nnnc1-c1ccc2c(c1)OCO2`: the viability at 48 h, 25 µM in data set [1] is not below 70%. Further, the results for the Activity result in the data set on HepG2 [2], in the data set with HepG2 [3] and with HepG2 [6] were “Toxic”, “Dose-dependent effect” and “Toxic”, respectively. Further, the values for the IC50 in the data set with HepG2 [3] and in the data set with Entamoeba histolytica were more than 100 µM and 7.56 µM, respectively. For the same molecule, the selectivity ratio in data set [4] is more than 13.2. Moreover, in data set [5], the viability at 48 h, 3.13 µM was determined as 92.5%.

With `Cc1ccc(S(=O)(=O)n2nnnc2-c2ccc3c(c2)OCO3)cc1`, the viability at 48 h, 25 µM in data set [1] was not below 70%. Also, the Activity entry in the data set with HepG2 [2] was “Toxic”; in the data set with HepG2 [3], “Dose-dependent effect”; with HepG2 [6], “Toxic”. Besides, the IC50 with HepG2 [3] was more than 100 µM; with Entamoeba histolytica, 6.1 µM. The selectivity ratio in data set [4] is more than 16.4. In addition, the viability at 48 h, 3.13 µM in data set [5] turned out to be 92.5%.

With `O=S(=O)(c1ccc(Cl)cc1)n1nnnc1-c1ccc2c(c1)OCO2`, the viability at 48 h, 25 µM in data set [1] is not below 70%. For the same molecule, the Activity entry is recorded as “Toxic” in the data set with HepG2 [2], “Dose-dependent effect” in the data set on HepG2 [3] and “Toxic” with HepG2 [6]. Moreover, the IC50 is more than 100 µM in the data set on HepG2 [3] and 4.85 µM in the data set on Entamoeba histolytica. Further, the selectivity ratio in data set [4] was more than 20.6. In data set [5], the viability at 48 h, 3.13 µM was 92.5%.

As to `O=[N+]([O-])c1ccc(S(=O)(=O)n2nnnc2-c2ccc3c(c2)OCO3)cc1`, the viability at 48 h, 25 µM in data set [1] is not below 70%. For the same molecule, the Activity entry in the data set on HepG2 [2] is reported as “Toxic”; in the data set on HepG2 [3], “Dose-dependent effect”; with HepG2 [6], “Toxic”. In addition, the IC50 in the data set with HepG2 [3] stood at 84.7 µM; with Entamoeba histolytica, 3.75 µM. In addition, the selectivity ratio in data set [4] worked out at 22.6. For the same molecule, in data set [5], the viability at 48 h, 3.13 µM came out at 92.5%.

For `O=S(=O)(c1ccc(Cl)cc1Cl)n1nnnc1-c1ccc2c(c1)OCO2`, the viability at 48 h, 25 µM in data set [1] was not below 70%. Also, the Activity result is “Toxic” in the data set with HepG2 [2], “Dose-dependent effect” in the data set with HepG2 [3] and “Toxic” in the data set with HepG2 [6]. Also, the IC50 with HepG2 [3] was 85 µM; with Entamoeba histolytica, 6.9 µM. Further, the selectivity ratio in data set [4] stood at 12.3. In data set [5], the viability at 48 h, 3.13 µM worked out at 92.5%.

`CC(C)c1ccc(S(=O)(=O)n2nnnc2-c2ccc3c(c2)OCO3)cc1`: in data set [1], the viability at 48 h, 25 µM was not below 70%. Further, the Activity result in the data set with HepG2 [2] was “Toxic”; with HepG2 [3] it was “Dose-dependent effect”; in the data set on HepG2 [6], “Toxic”. The IC50 in the data set on HepG2 [3] is more than 100 µM; with Entamoeba histolytica it was 6.28 µM. Further, in data set [4], the selectivity ratio was more than 15.9. The viability at 48 h, 3.13 µM in data set [5] was 92.5%.

For `O=S(=O)(Nc1nc(NS(=O)(=O)c2ccccc2)nc(-c2ccc3c(c2)OCO3)n1)c1ccccc1`, the viability at 48 h, 25 µM in data set [1] was not below 70%. The Activity entry in the data set with HepG2 [2] is “Toxic”; in the data set on HepG2 [3] it was “Dose-dependent effect”; with HepG2 [6], “Toxic”. Also, the IC50 is more than 100 µM with HepG2 [3] and 2.6 µM in the data set with Entamoeba histolytica. Further, the selectivity ratio in data set [4] was more than 38.5. Moreover, the viability at 48 h, 3.13 µM in data set [5] worked out at 92.5%.

As to `Cc1ccc(S(=O)(=O)Nc2nc(NS(=O)(=O)c3ccc(C)cc3)nc(-c3ccc4c(c3)OCO4)n2)cc1`, in data set [1], the viability at 48 h, 25 µM is not below 70%. The Activity result is “Toxic” in the data set with HepG2 [2], “Dose-dependent effect” in the data set with HepG2 [3] and “Toxic” in the data set with HepG2 [6]. For the same molecule, the IC50 in the data set on HepG2 [3] is more than 100 µM; in the data set with Entamoeba histolytica it was 2.15 µM. The selectivity ratio in data set [4] was more than 46.5. The viability at 48 h, 3.13 µM in data set [5] came to 92.5%.

For `O=S(=O)(Nc1nc(NS(=O)(=O)c2ccc(Cl)cc2)nc(-c2ccc3c(c2)OCO3)n1)c1ccc(Cl)cc1`, in data set [1], the viability at 48 h, 25 µM was not below 70%. In addition, the Activity entry in the data set with HepG2 [2] is recorded as “Toxic”; in the data set with HepG2 [3], “Dose-dependent effect”; with HepG2 [6], “Toxic”. Further, the IC50 is more than 100 µM in the data set with HepG2 [3] and 1.05 µM in the data set on Entamoeba histolytica. For the same molecule, the selectivity ratio in data set [4] is more than 95.2. In addition, the viability at 48 h, 3.13 µM in data set [5] worked out at 92.5%.

With `O=[N+]([O-])c1ccc(S(=O)(=O)Nc2nc(NS(=O)(=O)c3ccc([N+](=O)[O-])cc3)nc(-c3ccc4c(c3)OCO4)n2)cc1`, the viability at 48 h, 25 µM in data set [1] is not below 70%. Also, the Activity entry was “Toxic” in the data set on HepG2 [2], “Dose-dependent effect” in the data set on HepG2 [3] and “Toxic” in the data set on HepG2 [6]. Also, the IC50 is more than 100 µM in the data set on HepG2 [3] and 1.02 µM in the data set with Entamoeba histolytica. In addition, in data set [4], the selectivity ratio was more than 98. In addition, the viability at 48 h, 3.13 µM in data set [5] was found to be 92.5%.

For the molecule `O=S(=O)(Nc1nc(NS(=O)(=O)c2ccc(Cl)cc2Cl)nc(-c2ccc3c(c2)OCO3)n1)c1ccc(Cl)cc1Cl`, the viability at 48 h, 25 µM in data set [1] was not below 70%. In addition, the Activity result in the data set on HepG2 [2] is “Toxic”; in the data set with HepG2 [3], “Dose-dependent effect”; with HepG2 [6], “Toxic”. The IC50 in the data set on HepG2 [3] is more than 100 µM; in the data set with Entamoeba histolytica it was 2.56 µM. Besides, the selectivity ratio in data set [4] is more than 39.1. The viability at 48 h, 3.13 µM in data set [5] was 92.5%.

Regarding `CC(C)c1ccc(S(=O)(=O)Nc2nc(NS(=O)(=O)c3ccc(C(C)C)cc3)nc(-c3ccc4c(c3)OCO4)n2)cc1`, the viability at 48 h, 25 µM in data set [1] is not below 70%. The values for the Activity entry with HepG2 [2], in the data set on HepG2 [3] and with HepG2 [6] were “Toxic”, “Dose-dependent effect” and “Toxic”, respectively. Further, the results for the IC50 in the data set with HepG2 [3] and with Entamoeba histolytica were more than 100 µM and 2.85 µM, respectively. The selectivity ratio in data set [4] was more than 35.1. Also, the viability at 48 h, 3.13 µM in data set [5] was found to be 92.5%.

Take `c1cc2c(cc1-c1nnn[nH]1)OCO2`: in data set [1], the viability at 48 h, 25 µM is not below 70%. The Activity entry in the data set with HepG2 [2] was “Toxic”; in the data set with HepG2 [3] it was “Dose-dependent effect”; in the data set on HepG2 [6], “Toxic”. This molecule had an IC50 in the data set on Entamoeba histolytica of 14.2 µM. For the same molecule, the viability at 48 h, 3.13 µM in data set [5] was 92.5%.

As for `Nc1nc(N)nc(-c2ccc3c(c2)OCO3)n1`, the viability at 48 h, 25 µM in data set [1] was not below 70%. Moreover, the Activity entry in the data set with HepG2 [2] is reported as “Toxic”; in the data set on HepG2 [3], “Dose-dependent effect”; with HepG2 [6], “Toxic”. In the data set on Entamoeba histolytica, this molecule returned an IC50 of 3.54 µM. For the same molecule, the viability at 48 h, 3.13 µM in data set [5] came to 92.5%.

Turning to `Cc1ncc([N+](=O)[O-])n1CCO` [METRONIDAZOLE], the IC50 in the data set on HepG2 [3] was more than 100 µM. Further, the selectivity ratio in data set [4] is more than 55.5. The viability at 48 h, 3.13 µM in data set [5] came out at 92.5%.

The values above are taken from ChEMBL document CHEMBL1933011, “Probing the antiamoebic and cytotoxicity potency of novel tetrazole and triazine derivatives” (Eur J Med Chem, 2012).
